Test results taken from ChEMBL document CHEMBL3525946, “Species comparison of in vivo P-glycoprotein-mediated brain efflux using mdr1a-deficient rats and mice” (Drug Metab Dispos, 2012).

Tests used:
[1] = Total plasma concentration in mdr1a-deficient rat at 9 mg/kg/day administered through continuous minipump treatment for 3 days by UPLC-MS analysis; type: ADME, organism-based; details: other: continuous minipump
Procedure, shortened: (§1)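 Drug was infused subcutaneously by osmotic minipump for 3 days to steady state, at 1 µl/h in mice and 10 µl/h in rats, with doses derived from body weight and delivery rate. Animals were decapitated. Plasma came from EDTA trunk blood spun at 5000 g for 10 min at 4 °C. Whole brain was homogenised 1:4 in 70% acetonitrile and the supernatant kept. Samples were protein-precipitated with internal standard and analysed by UPLC. n=3-5, mean ± SEM.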

[2] = Total drug level in mdr1a-deficient rat brain at 9 mg/kg/day administered through continuous minipump treatment for 3 days by UPLC-MS analysis; type: ADME, organism-based; details: other: continuous minipump, read-out: Drug uptake; procedure, shortened: as §1
[3] = Percentage unbound in Crl:NMRI(Han) mouse brain at 1 uM after 5 hrs by equilibrium dialysis method; type: ADME, tissue-based
Procedure, shortened: (§2)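 Equilibrium dialysis (12-14 kDa membrane) of plasma or brain homogenate from naïve male Sprague-Dawley rats or Crl:NMRI(Han) mice. Donor side spiked to 1 µM final; receiver phosphate buffer pH 7.4; 37°C for 5 h. Buffer phase quantified by LC-MS. Brain fu corrected for homogenate dilution to intact tissue. Mean of two independent determinations.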

[4] = Total plasma concentration in wild type Crl:CF1 mouse expressing Abcb1a mutant at 6 mg/kg/day administered through continuous minipump treatment for 3 days by UPLC-MS analysis; type: ADME, organism-based; details: other: continuous minipump
Procedure, shortened: (§3)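 Subcutaneous osmotic minipump infusion for 3 days to steady state, implanted under isoflurane (rats 10 µl/h, mice 1 µl/h). Mdr1a-deficient (SD-Abcb1a knockout rats; Crl:CF1-Abcb1a mutant mice) and wild-type animals, n=3-5 per group. After decapitation, EDTA plasma and whole brain (homogenized 1:4 in 70% acetonitrile) were precipitated with internal standard. Parent and metabolites quantified by UPLC-MS. Mean ± SEM.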

[5] = Total drug level in mdr1a-deficient mouse brain at 6 mg/kg/day administered through continuous minipump treatment for 3 days by UPLC-MS analysis; type: ADME, organism-based; details: other: continuous minipump, read-out: Drug uptake; procedure, shortened: as §3
[6] = Percentage unbound in Crl:NMRI(Han) mouse plasma at 1 uM after 5 hrs by equilibrium dialysis method; type: ADME, cell-free; procedure, shortened: as §2
[7] = Total drug level in wild type Sprague-Dawley rat brain expressing Abcb1a at 9 mg/kg/day administered through continuous minipump treatment for 3 days by UPLC-MS analysis; type: ADME, organism-based; details: other: continuous minipump, read-out: Drug uptake; procedure, shortened: as §1
[8] = Percentage unbound in Sprague-Dawley rat plasma at 1 uM after 5 hrs by equilibrium dialysis method; type: ADME, cell-free; procedure, shortened: as §2
[9] = Total plasma concentration in wild type Sprague-Dawley rat expressing Abcb1a at 9 mg/kg/day administered through continuous minipump treatment for 3 days by UPLC-MS analysis; type: ADME, organism-based; details: other: continuous minipump; procedure, shortened: as §1
[10] = Percentage unbound in Sprague-Dawley rat brain at 1 uM after 5 hrs by equilibrium dialysis method; type: ADME, tissue-based; procedure, shortened: as §2
[11] = Total plasma concentration in mdr1a-deficient mouse at 6 mg/kg/day administered through continuous minipump treatment for 3 days by UPLC-MS analysis; type: ADME, organism-based; details: other: continuous minipump; procedure, shortened: as §3
[12] = Total drug level in wild type Crl:CF1 mouse brain expressing Abcb1a mutant at 6 mg/kg/day administered through continuous minipump treatment for 3 days by UPLC-MS analysis; type: ADME, organism-based; details: other: continuous minipump, read-out: Drug uptake; procedure, shortened: as §3
[13] = Unbound brain to plasma partition coefficient of the compound in wild type Crl:CF1 mouse expressing Abcb1a mutant treated with venlafaxine at 12 mg/kg/day administered through continuous minipump treatment for 3 days; type: ADME, organism-based; details: other: continuous minipump, read-out: K(p,uu,brain)
Procedure, shortened: (§4)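 Kp,uu is (Cbrain,total × fu,brain)/(Cplasma,total × fu,plasma). Total concentrations were measured at steady state after a 3-day subcutaneous minipump infusion in knockout or wild-type animals. Species-matched free fractions came from 5 h, 37°C equilibrium dialysis at 1 µM in naïve plasma and brain homogenate.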

[14] = Unbound brain to plasma partition coefficient of the compound in mdr1a-deficient mouse treated with venlafaxine at 12 mg/kg/day administered through continuous minipump treatment for 3 days; type: ADME, organism-based; details: other: continuous minipump, read-out: K(p,uu,brain); procedure, shortened: as §4
[15] = Total plasma concentration in mdr1a-deficient rat treated with venlafaxine at 9 mg/kg/day administered through continuous minipump treatment for 3 days by UPLC-MS analysis; type: ADME, organism-based; details: other: continuous minipump; procedure, shortened: as §3
[16] = Total brain to plasma partition coefficient of the compound in wild type Sprague-Dawley rat expressing Abcb1a treated with venlafaxine at 9 mg/kg/day administered through continuous minipump treatment for 3 days; type: ADME, organism-based; details: brain and plasma, other: continuous minipump
Procedure, shortened: (§5)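 Kp is total brain concentration divided by total plasma concentration at steady state. Measured after a 3-day subcutaneous osmotic minipump infusion in mdr1a-deficient or wild-type rats or mice, n=3-5. Concentrations determined by UPLC-MS in plasma and in whole-brain homogenate (70% acetonitrile). Mean ± SEM.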

[17] = Total drug level in mdr1a-deficient mouse brain treated with venlafaxine at 12 mg/kg/day administered through continuous minipump treatment for 3 days by UPLC-MS analysis; type: ADME, organism-based; details: other: continuous minipump, read-out: Drug uptake; procedure, shortened: as §3
[18] = Total brain to plasma partition coefficient of the compound in wild type Crl:CF1 mouse expressing Abcb1a mutant treated with venlafaxine at 12 mg/kg/day administered through continuous minipump treatment for 3 days; type: ADME, organism-based; details: other: continuous minipump; procedure, shortened: as §5
[19] = Total plasma concentration in mdr1a-deficient mouse treated with venlafaxine at 12 mg/kg/day administered through continuous minipump treatment for 3 days by UPLC-MS analysis; type: ADME, organism-based; details: other: continuous minipump; procedure, shortened: as §3
[20] = Total drug level in mdr1a-deficient rat brain treated with venlafaxine at 9 mg/kg/day administered through continuous minipump treatment for 3 days by UPLC-MS analysis; type: ADME, organism-based; details: other: continuous minipump, read-out: Drug uptake; procedure, shortened: as §3
[21] = Total drug level in wild type Crl:CF1 mouse brain expressing Abcb1a mutant treated with venlafaxine at 12 mg/kg/day administered through continuous minipump treatment for 3 days by UPLC-MS analysis; type: ADME, organism-based; details: other: continuous minipump, read-out: Drug uptake; procedure, shortened: as §3
[22] = Total plasma concentration in wild type Sprague-Dawley rat expressing Abcb1a treated with venlafaxine at 9 mg/kg/day administered through continuous minipump treatment for 3 days by UPLC-MS analysis; type: ADME, organism-based; details: other: continuous minipump; procedure, shortened: as §3
[23] = Total brain to plasma partition coefficient of the compound in mdr1a-deficient mouse treated with venlafaxine at 12 mg/kg/day administered through continuous minipump treatment for 3 days; type: ADME, organism-based; details: other: continuous minipump; procedure, shortened: as §5
[24] = Unbound brain to plasma partition coefficient of the compound in wild type Sprague-Dawley rat expressing Abcb1a treated with venlafaxine at 9 mg/kg/day administered through continuous minipump treatment for 3 days; type: ADME, organism-based; details: other: continuous minipump, read-out: K(p,uu,brain); procedure, shortened: as §4
[25] = Total plasma concentration in wild type Crl:CF1 mouse expressing Abcb1a mutant treated with venlafaxine at 12 mg/kg/day administered through continuous minipump treatment for 3 days by UPLC-MS analysis; type: ADME, organism-based; details: other: continuous minipump; procedure, shortened: as §3
[26] = Total drug level in wild type Sprague-Dawley rat brain expressing Abcb1a treated with venlafaxine at 9 mg/kg/day administered through continuous minipump treatment for 3 days by UPLC-MS analysis; type: ADME, organism-based; details: other: continuous minipump, read-out: Drug uptake; procedure, shortened: as §3
[27] = Unbound brain to plasma partition coefficient of the compound in mdr1a-deficient Sprague-Dawley rat treated with venlafaxine at 9 mg/kg/day administered through continuous minipump treatment for 3 days; type: ADME, organism-based; details: other: continuous minipump, read-out: K(p,uu,brain); procedure, shortened: as §4
[28] = Total brain to plasma partition coefficient of the compound in mdr1a-deficient rat treated with venlafaxine at 9 mg/kg/day administered through continuous minipump treatment for 3 days; type: ADME, organism-based; details: brain and plasma, other: continuous minipump; procedure, shortened: as §5

| SMILES | fraction unbound at 5 h, 1 µM [3] | fraction unbound at 5 h, 1 µM [6] | fraction unbound at 5 h, 1 µM [8] | fraction unbound at 5 h, 1 µM [10] | Kp uu at 72 h [13] | Kp uu at 72 h [14] | concentration at 72 h [15] [ng/mL] | Kp at 72 h [16] | concentration at 72 h [17] [ng/g] | Kp at 72 h [18] | concentration at 72 h [19] [ng/mL] | concentration at 72 h [20] [ng/g] | concentration at 72 h [21] [ng/g] | concentration at 72 h [22] [ng/mL] | Kp at 72 h [23] | Kp uu at 72 h [24] | concentration at 72 h [25] [ng/mL] | concentration at 72 h [26] [ng/g] | Kp uu at 72 h [27] | Kp at 72 h [28] | other results |
| --- | --- | --- | --- | --- | --- | --- | --- | --- | --- | --- | --- | --- | --- | --- | --- | --- | --- | --- | --- | --- | --- |
| Br.CN(C)CCCC1(c2ccc(F)cc2)OCc2cc(C#N)ccc21 (configuration not stated) [CITALOPRAM HYDROBROMIDE] | 0.035 | 0.32 | 0.5 | 0.031 | – | – | – | – | – | – | – | – | – | – | – | – | – | – | – | – | concentration at 72 h [1]: 35 ng/mL; concentration at 72 h [2]: 1200 ng/g; concentration at 72 h [4]: 8.8 ng/mL; concentration at 72 h [5]: 361 ng/g; concentration at 72 h [7]: 265 ng/g; concentration at 72 h [9]: 27 ng/mL; concentration at 72 h [11]: 8.2 ng/mL; concentration at 72 h [12]: 191 ng/g |
| CN(C)CC(c1ccc(O)cc1)C1(O)CCCCC1 (configuration not stated) [DESVENLAFAXINE] | 0.45 | > 0.99 | 0.89 | 0.35 | 0.8 | 2.4 | 11 | 1 | 40 | 1.8 | 7.5 | 33 | 10 | 4.5 | 5.7 | 0.38 | 5.7 | 4.4 | 1.2 | 3.3 | – |
| CNCC(c1ccc(OC)cc1)C1(O)CCCCC1 (configuration not stated) [N-DESMETHYLVENLAFAXINE] | 0.16 | 0.8 | 0.32 | 0.08 | 0.29 | 1.4 | 10 | 1.4 | 77 | 1.5 | 11 | 79 | 25 | 6.8 | 7 | 0.34 | 17 | 9.3 | 2 | 8.9 | – |
